Calb biofilm kill: kills Candida albicans biofilms | hit rate 0.14% among 85,000 | inhibition, % at 6 µM | C. albicans biofilm + clotrimazole, Alamar Blue | AID 834;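 active = inhibition above 20%; inactive = inhibition below 20%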;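 also: preformed 24 hr biofilms exposed to compound for 48 hr; 0% = biofilm without compound and 100% = blank killed by clotrimazole plus chlorhexidine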
bCat KO growth: beta-catenin-lacking colon tumor cell growth suppression; HCT116 beta-catenin knockout viability, CellTiter-Glo, 60 h; stronger effect = lower value; viability, % at 10 µM; hit rate 1.5% among 140,000; AID 818;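 active = viability at or under a set limit, the compound median less 4 SD, cut at about 6% in these data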;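 also: 0% = Hyamine 1622 control at 20 µM and 100% = untreated cell control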
Lung fibro prol: blocks proliferation of human lung fibroblasts | LL 47 human lung fibroblast viability, ATP luminescence; stronger effect = lower value | viability, % at 10 µM | hit rate 1.1% among 85,000 | AID 719;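 active = viability at or below 50% in the single dose screen; inactive = viability above 50%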;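 also: compound exposure lasted 72 h before the ATP readout; 100% = median luminescence of untreated cell-only wells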
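Test system: LL 47 human lung fibroblasts; Quantity: 1,150 cells/well; Buffer or medium: IMEM plus 15% FBS; Dosing: tenfold compound dosing solution, DMSO at 0.1%; Timing: overnight cell rest, 72 h compound treatment at 37 °C; Detection: ATP-based CellTiter-Glo luminescent readout; Read-out basis: viability percentage against median untreated-cell control; Controls: cell-only wells, no compound.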
PTEN del growth: growth suppressors of cells with PTEN tumor suppressor deletion | HCT116 PTEN-null viability, CellTiter-Glo, 60 h; stronger effect = lower value | viability, % at 10 µM | hit rate 1.2% among 140,000 | AID 827;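 active = viability at or below a set limit, 4 SD under the median of all tested compounds, cut at about 3.7% in these data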;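 also: PTEN knockout HCT116 line with beta catenin targeted HCT116 as companion control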
H69AR inhibit: growth inhibitors of human H69AR lung tumor cells | H69AR lung tumor viability, ATP luminescence, 72 h; stronger effect = lower value | AID 598 | hit rate 6% among 85,000 | viability, % at 10 µM;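 active = viability at or below 40%; inactive = viability above 40%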;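 also: multidrug resistant small cell line overexpressing MRP-1 efflux transporter; 100% = mean luminescence of untreated control wells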
HUVEC prolif 384: human endothelial cell proliferation inhibition; HUVEC proliferation, CellTiter-Glo luminescence, 72 h; stronger effect = lower value; viability, % at 10 µM (by protocol); hit rate 1.1% among 86,000; AID 648;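 active = viability at or below 30%; inactive = viability above 30%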;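 also: 100% = median luminescence of DMSO-only cell control wells on each plate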
* = called active by the depositor; / = not tested or not shown. The full list was thinned out, with hits kept by preference.

SMILES | Calb biofilm kill | bCat KO growth | Lung fibro prol | PTEN del growth | H69AR inhibit | HUVEC prolif 384
Cn1cc([N+](=O)[O-])c(C(=O)Nc2nc(-c3ccc(Cl)cc3)cs2)n1 | / | 2.1* | / | 1.4* | / | /
CCCN(CCC)CCNC(=O)C1CCN(Cc2nc(-c3ccc(Cl)cc3)oc2C)CC1 | -5.4 | 2.2* | 36.5* | 2.2* | 59.0 | 9.9*
Cc1cc(NC(=O)CSc2nc3c(sc4ccccc43)c(=O)n2CCCN2CCOCC2)n[nH]1 | 8.2 | 11.8 | 38.7* | 91.2 | 33.3* | 84.9
CC(=O)NNc1ccc(C(F)(F)F)cc1[N+](=O)[O-] | 5.0 | 90.3 | 101.6 | 90.6 | 92.8 | 95.6
COc1ccccc1OCC(=O)Nc1nonc1NC(=O)COc1ccccc1OC | / | 95.6 | / | 92.6 | / | /
CCOC(=O)c1[nH]c(C)c(C(=O)Nc2ccc(C)c(F)c2)c1C | 1.9 | 48.0 | 92.3 | 38.1 | 20.3* | 73.0
CN1CCC2(CC1)N=C(c1ccc(F)cc1)C(=S)N2C(=O)c1ccc(C(C)(C)C)cc1 | / | 90.6 | / | 100.0 | / | /
CCOc1ccc(S(=O)(=O)Nc2ccccc2SC)cc1 | 3.1 | 78.3 | 84.8 | 68.0 | 30.5* | 80.2
COc1ccc(C2=CSC(/N=C/c3ccc(F)cc3)=NN2)cc1 | -2.5 | 67.8 | 95.1 | 72.5 | 87.0 | 104.7
Cn1c(-c2ccccc2)c[n+]2c1-c1ccccc1C2 | / | 17.2 | / | 24.8 | / | /
Cc1ccc(C(=O)CC2(O)C(=O)N(Cc3ccc4c(c3)OCO4)c3ccccc32)cc1 (stereo not given) | 8.1 | 31.4 | 98.8 | 25.4 | 43.8 | 96.7
Cn1c(NCCCO)nc2c1c(=O)n(Cc1ccccc1F)c(=O)n2C | -1.9 | 107.3 | 103.0 | 110.5 | 93.0 | 104.6
CCCC[n+]1ccn(-c2nc3ccccc3nc2[N-]S(=O)(=O)c2ccccc2)c1 | -1.1 | 102.8 | 95.8 | 116.0 | 93.3 | 100.8
COc1ccc(C2=NOC(C(=O)NCc3cccs3)C2)cc1OC (stereo not given) | -1.2 | 21.8 | 57.9 | 21.4 | 24.2* | 64.6
CCOc1ccc(C(F)(F)F)cc1NC(=O)COc1ccc(C(F)(F)F)cc1[N+](=O)[O-] | / | 82.6 | / | 93.8 | / | /
Cc1ccc(-c2cnc(NC(=O)c3cccc(Br)c3)s2)c(C)c1 | / | 85.8 | / | 84.4 | / | /
CCn1c(SCC(=O)NCc2ccccc2)nc2c(c1=O)SC(C)C2 (stereo not given) | 2.5 | 94.5 | 95.2 | 98.8 | 87.3 | 92.0
O=C(N/N=C/C(Cl)=C\c1ccccc1)c1cnccn1 | 4.4 | 4.0* | 95.5 | 5.7 | 60.2 | 93.5
CCc1ccc(-c2nc(CN3CCCC(C(=O)NCCc4ccc(OC)c(OC)c4)C3)c(C)o2)cc1 (stereo not given) | 8.7 | 1.9* | 78.4 | 3.0* | 37.3* | 60.2
COCCCNC(=O)c1c(N)n(/N=C/c2cccnc2)c2nc3ccccc3nc12 | / | 82.3 | / | 81.3 | / | /
Cc1ccc2c(c1)-c1nc3ccccc3cc1C2=NC1CCCCC1 | / | 8.3 | / | 2.8* | / | /
CC(=O)c1cnc2c(-c3ccccc3)c(C)nn2c1C | 6.0 | 102.8 | 93.7 | 88.6 | 71.0 | 90.1
COc1ccc(C(=O)N/C(N)=N/c2nc3ccccc3o2)cc1 | 7.4 | 77.7 | 97.4 | / | 18.8* | 85.5
COc1ccccc1CNC(=O)c1c(N)n(CCCN2CCOCC2)c2nc3ccccc3nc12 | / | 10.5 | / | 7.5 | / | /
COC(=O)C1=C(C)NC2=C(C(=O)CC(c3cccs3)C2)C1c1ccsc1 (stereo not given) | 10.2 | 50.9 | 68.8 | 37.5 | 23.6* | 71.3
SMILES | Calb biofilm kill | bCat KO growth | Lung fibro prol | PTEN del growth | H69AR inhibit | HUVEC prolif 384
NC(=O)c1ccc(NC(=O)COC(=O)c2c3c(nc4ccccc24)/C(=C\c2cccs2)CCC3)cc1 | / | 1.8* | / | 1.8* | / | /
Cc1ccc(C2C(C(N)=S)=C(N)OC3=C2C(=O)CC(C)(C)C3)cc1 (stereo not given) | / | 97.7 | / | 92.7 | / | /
CC(C)(C)c1ccc(/C=C2\SC(=O)N(CCNC(=O)c3cccc(S(=O)(=O)N4CCOCC4)c3)C2=O)cc1 | / | 31.2 | / | 24.1 | / | /
O=C(Nc1nc2ccccc2n1CCOc1ccc(Cl)cc1)c1ccco1 | 3.6 | 5.4* | 58.5 | 6.4 | 53.0 | 56.5
Cc1ccc2[nH]c(=O)c(CN(Cc3ccc4c(c3)OCO4)Cc3nnnn3C3CCCC3)cc2c1 | -5.1 | 64.2 | 87.1 | 43.1 | 11.4* | 65.0
c1cc2c3c(cccc3c1)NC1(CCCCCC1)N2 | 10.4 | 79.7 | 82.8 | 90.4 | 51.2 | 5.5*
Cc1ccc(OCCN2C(=O)c3ccccc3C2=O)c([N+](=O)[O-])c1 | / | 95.7 | / | 103.6 | / | /
